Results taken from ChEMBL document CHEMBL4396890, “Synthesis, Biological Evaluation, Structure-Activity Relationship, and Mechanism of Action Studies of Quinoline-Metronidazole Derivatives Against Experimental Visceral Leishmaniasis” (J Med Chem, 2019).
The source made the active and inactive calls. No cut-off for these calls is given here.

How the values were obtained:
Leishmania donovani [1] = test: Antileishmanial activity against Leishmania donovani MHOM/IN/80/Dd8 promastigotes infected in BALB/c mouse assessed as reduction in parasite load in liver at 25 mg/kg, ip administered once daily for 5 days measured 7 days post dose by giemsa staining-based assay relative to control; assay type: functional; design: scale not given: the % may be the effect or the level left
Procedure, shortened: (§1)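 Hamster-passaged strain was transformed to promastigotes. Stationary-phase cells (2 × 10^7 in 0.2 mL PBS) were injected into the tail vein of BALB/c mice. From day 15 post-infection, mice received compound ip in 8% DMSO in PBS for 5 consecutive days, 5 mice per group. Mice were killed day 7 post-treatment. Liver and spleen burden was read from Giemsa-stained stamp smears as LDU.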

Leishmania donovani [2] = test: Antileishmanial activity against Leishmania donovani MHOM/IN/80/Dd8 promastigotes infected in BALB/c mouse assessed as reduction in parasite load in spleen at 100 mg/kg, ip administered once daily for 5 days measured 7 days post dose by giemsa staining-based assay relative to control; assay type: functional; design: scale not given: the % may be the effect or the level left; procedure, shortened: as §1
Leishmania donovani [3] = test: Induction of apoptosis in Leishmania donovani MHOM/IN/80/Dd8 promastigotes assessed as late apoptotic cells at 50 uM measured after 12 hrs by Annexin V-FITC/propidium iodide staining based assay (reference value: 0.46%); assay type: functional
Leishmania donovani [4] = test: Induction of apoptosis in Leishmania donovani MHOM/IN/80/Dd8 promastigotes assessed as late apoptotic cells at 50 uM measured after 12 hrs by Annexin V-FITC/propidium iodide staining based assay (reference value: 0.02%); assay type: functional
Leishmania donovani [5] = test: Induction of apoptosis in Leishmania donovani MHOM/IN/80/Dd8 promastigotes assessed as late apoptotic cells at 50 uM measured after 24 hrs by Annexin V-FITC/propidium iodide staining based assay (reference value: 0.02%); assay type: functional
Leishmania donovani [6] = test: Induction of apoptosis in Leishmania donovani MHOM/IN/80/Dd8 promastigotes assessed as DNA fragmentation at 50 uM after 48 hrs by TUNEL staining-based confocal microscopic analysis; assay type: functional, organism-based
Procedure, shortened: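 Log-phase promastigotes (1 × 10^5) were treated with 50 μM compound or 0.1% DMSO vehicle for 48 h. DNA fragmentation was labelled with an APO-BrdU TUNEL kit with PI counterstain. Cells were imaged by phase-contrast and fluorescence microscopy.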

Leishmania donovani [7] = test: Induction of morphological changes in Leishmania donovani MHOM/IN/80/Dd8 promastigotes assessed as appearance of round shape parasite at 50 uM after 48 hrs by bright field microscopic analysis; assay type: functional, organism-based
Leishmania donovani [8] = test: Induction of apoptosis in Leishmania donovani MHOM/IN/80/Dd8 promastigotes assessed as increase in meta-caspase activity at 50 uM using BOC-GRR-AMC as substrate preincubated for 1 hr followed by substrate addition and measured after 2 hrs in presence of caspase inhibitor zVAD-fmk by fluorometric assay; assay type: functional, organism-based
Procedure, shortened: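 Log-phase promastigotes were pretreated for 1 h with antipain (1 μM) or zVAD-fmk (100 μM), then exposed to 50 μM compound or 0.1% DMSO. Metacaspase activity in lysates was read with fluorogenic BOC-GRR-AMC and expressed as RFU per mg protein.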

Leishmania donovani [9] = test: Induction of mitochondrial potential loss in Leishmania donovani MHOM/IN/80/Dd8 promastigotes assessed as shift in red to green fluorescence at 50 uM after 24 hrs by JC1 dye-based flow cytometry (reference value: 7.37%); assay type: functional
Procedure, shortened: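 Exponential-phase promastigotes were incubated with 50 μM compound for 6−48 h, or 0.1% DMSO vehicle. CCCP (50 μM) served as positive control. After JC-1 staining, the red-to-green fluorescence shift was measured by flow cytometry.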

[10] = Half life in BALB/c mouse at 50 mg/kg, po administered via gavage by LC-MS/MS analysis; assay type: ADME, organism-based; details: in vivo
[11] = Cmax in BALB/c mouse at 50 mg/kg, po administered via gavage by LC-MS/MS analysis; assay type: ADME, organism-based; design: dose 50 mg/kg, route oral; details: in vivo
[12] = Apparent volume of distribution in BALB/c mouse at 50 mg/kg, po administered via gavage by LC-MS/MS analysis; assay type: ADME, organism-based; details: in vivo
[13] = Clearance in BALB/c mouse at 50 mg/kg, po administered via gavage by LC-MS/MS analysis; assay type: ADME, organism-based; details: in vivo

Cc1cc(-c2ccc(OCCn3c([N+](=O)[O-])cnc3C)cc2)nc2ccccc12
Activity (Leishmania donovani [1]): >62% | Activity (Leishmania donovani [2]): 81.7% | Activity (Leishmania donovani [3]): 20.59% | Activity (Leishmania donovani [4]): 1.43% | Activity (Leishmania donovani [5]): 10.04% | Activity (Leishmania donovani [6]): Active | Activity (Leishmania donovani [7]): Active | inhibition (Leishmania donovani [8]): Active | Activity (Leishmania donovani [9]): 54.18% | half-life [10]: 4.02 h | Cmax [11]: 6860 ng/mL | Vd(app) [12]: 15.98 L/kg | CL/F [13]: 45.8 mL/min/kg
